This is an account of results in article PMC4780051 (Biochemistry, 2010).

The target in assay [1] is T1, ct-AChBP (Capitella teleta acetylcholine-binding protein) (Capitella teleta, UniProt I6L8L2).
T1 sequence (I6L8L2 1-224): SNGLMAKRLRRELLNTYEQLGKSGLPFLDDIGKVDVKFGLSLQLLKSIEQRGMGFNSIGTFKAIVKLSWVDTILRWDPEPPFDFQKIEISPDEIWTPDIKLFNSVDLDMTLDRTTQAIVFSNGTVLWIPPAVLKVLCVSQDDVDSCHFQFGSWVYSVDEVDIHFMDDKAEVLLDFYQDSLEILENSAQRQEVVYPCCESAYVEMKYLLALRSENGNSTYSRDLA
The assay is described as follows: STD NMR displacement titration with acetylcholine as reporter ligand.

The target of assay [2] is T1, ct-AChBP (Capitella teleta acetylcholine-binding protein). The assay is described as follows: 1H NMR direct titration.
The target is the same in assay [3]. The experiment in a line: STD NMR displacement titration with choline as reporter ligand. Put shortly: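 C-terminally V5/His-tagged ct-AChBP, stably expressed in HEK293-f cells, purified from medium by cobalt affinity then Superdex 200. 5 μM protein with 100 μM choline in 25 mM phosphate pH 7.0, 100% D2O, titrated with test compound; 16K scans; choline CH2 STD peaks tracked. KD fitted by competition equation using choline KD from shift/line-width titration; standard errors from asymptotic covariance matrix.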

The target of assay [4] is Capitella teleta acetylcholine-binding protein (Capitella teleta). The experiment in a line: NMR titration.

As a reminder, the Kd is a measure of binding affinity in units of concentration. As for `CN1CCC[C@H]1c1cccnc1` [Nic, nicotine], the Kd in assay [1] stood at 209 ± 51 nM. On to `C[N+](C)(C)CCO` [Ch, choline], for which, in assay [2], the dissociation constant (Kd) was 163 ± 37 µM. `CC(=O)OCC[N+](C)(C)C` [ACh, acetylcholine] registered a Kd in assay [3] of 28.7 ± 1.7 µM. In the case of “α-bungarotoxin (from UniProt P60615 22-95) (natural protein)”, in assay [4], the dissociation constant Kd turned out to be 110 nM.
